Experimental data taken from article PMC5696082 (Analytical biochemistry, 2017).

Experiments:
hCE2 [1] = biological target: T1, hCE2 (Homo sapiens, UniProt O00748); experiment: Kinetic properties; type: biochemical
T1 sequence (O00748 27-559): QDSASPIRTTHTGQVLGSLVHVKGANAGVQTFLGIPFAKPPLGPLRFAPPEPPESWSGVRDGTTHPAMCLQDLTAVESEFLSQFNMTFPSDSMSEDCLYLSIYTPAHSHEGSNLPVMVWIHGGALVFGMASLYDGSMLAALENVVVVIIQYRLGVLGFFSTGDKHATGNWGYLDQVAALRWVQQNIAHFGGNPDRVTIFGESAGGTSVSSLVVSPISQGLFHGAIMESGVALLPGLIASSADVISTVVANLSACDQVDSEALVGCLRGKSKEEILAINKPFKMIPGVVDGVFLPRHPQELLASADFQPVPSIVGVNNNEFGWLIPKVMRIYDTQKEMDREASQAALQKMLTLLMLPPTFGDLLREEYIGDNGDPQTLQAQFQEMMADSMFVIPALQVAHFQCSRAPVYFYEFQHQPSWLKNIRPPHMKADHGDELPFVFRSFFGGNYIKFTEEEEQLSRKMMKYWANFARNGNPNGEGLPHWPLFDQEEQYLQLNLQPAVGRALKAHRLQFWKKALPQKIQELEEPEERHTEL

Lung S9 = experiment: Substrate hydrolysis by pooled tissue S9, lung; type: biochemical, human
Method in brief: (§1)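 Commercial pooled human tissue S9 fraction added to substrate at 50 µM final in 100 mM sodium phosphate, pH 8.0, 0.1 mg/mL BSA. Fluorescence monitored every 30 s for at least 10 min at 37°C. Specific activity given as the mean of triplicates in one experiment, or mean ± standard deviation of 3 independent experiments run in triplicate.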

hCE2 [2] = biological target: T1, hCE2; experiment: Specific activity of hCE2 towards substrates; type: biochemical
Method in brief: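 Enzymes expressed in baculovirus-infected High Five cells: hCE1 CHAPS-solubilised from the 100,000 g pellet, then DEAE-purified; hCE2/hCE3 crude soluble fraction; FAAH crude insoluble fraction. Substrate added to 50 µM final in 100 mM sodium phosphate pH 8.0, 0.1 mg/mL BSA, 1% DMSO. Fluorescence read every 30 s for ≥10 min at 37°C. Rates corrected for estimated purity: hCE1 25%, hCE2 4%, hCE3 3.5% (3% in footnotes), FAAH 6.9%. Triplicates.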

hCE1 = biological target: T2, hCE1 (Homo sapiens, UniProt P23141); experiment: Kinetic properties; type: biochemical
T2 sequence (P23141 18-567): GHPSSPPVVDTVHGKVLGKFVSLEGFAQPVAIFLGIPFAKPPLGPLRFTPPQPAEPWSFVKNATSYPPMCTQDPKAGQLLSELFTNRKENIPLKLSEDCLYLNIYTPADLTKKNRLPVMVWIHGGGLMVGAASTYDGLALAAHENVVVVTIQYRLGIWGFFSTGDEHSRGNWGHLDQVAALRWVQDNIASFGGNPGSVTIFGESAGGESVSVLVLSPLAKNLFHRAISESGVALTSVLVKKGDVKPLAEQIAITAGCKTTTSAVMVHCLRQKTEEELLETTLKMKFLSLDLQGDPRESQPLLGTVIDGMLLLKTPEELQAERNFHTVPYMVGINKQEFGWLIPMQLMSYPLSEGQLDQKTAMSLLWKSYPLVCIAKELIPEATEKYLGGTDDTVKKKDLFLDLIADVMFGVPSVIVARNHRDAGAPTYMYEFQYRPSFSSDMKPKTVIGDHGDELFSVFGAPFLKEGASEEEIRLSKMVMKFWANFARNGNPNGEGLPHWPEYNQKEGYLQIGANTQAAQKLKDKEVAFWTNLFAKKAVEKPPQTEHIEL

Kidney S9 = experiment: Substrate hydrolysis by pooled tissue S9, kidney; type: biochemical, human
Method in brief: as §1

Intestine S9 = experiment: Substrate hydrolysis by pooled tissue S9, intestine; type: biochemical, human
Method in brief: as §1

KM for hCE2, fold lower than that of hCE1 (hCE2 [1]): 3 fold
Selectivity of hCE1 turnover compared to hCE2 (hCE2 [2]): 40- to 50 fold
hCE2 Specific activity (hCE2 [2]; Table 3, [S] = 50 µM, 37°C, pH 8, estimated 4% purity): 13 pmol/min/µg
Hydrolysis Specific Activity (hCE2 [2]; Table 6, hCE2): 6.4 ± 0.7 pmol/min/µg
Catalytic efficiency of hCE1, fold lower than that of CMNA (hCE1): approximately 16 fold
Vmax with hCE1, fold lower than CMNA (hCE1): 3 fold
Vmax, fold higher with hCE1 than hCE2 (hCE1): 120 fold
SMILES: CCCCC(C)CCC(=O)Nc1ccc(OC)nc1C (stereo not shown) [4-MOMMP, N-(6-methoxy-2-methylpyridin-3-yl)-4-methyloctanamide]
Hydrolysis Specific Activity (Lung S9): 0.20 ± 0.02 pmol/min/µg
Hydrolysis Specific Activity (Kidney S9): <0.05 pmol/min/µg
Hydrolysis Specific Activity (Intestine S9): <0.05 pmol/min/µg
